RanGTP-Impb inh: inhibitors of RanGTP-importin-beta interaction, primary screen, biochemical, FRET, CFP-Ran, YFP-importin-beta, homogeneous; cell-free CFP-Ran/YFP-importin-beta FRET ratio; hit rate 1.1% among 300,000; inhibition, % (test concentration not listed); AID 2216;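 active means more than half of the replicate wells show a fall in the fluorescence ratio signal beyond about 16%, limit read from the data, passing the limit was not always enough; inconclusive means exactly half of the replicate wells pass the set limit; inactive means fewer than half of replicates pass the limit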;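 further: 0% = DMSO wells and 100% = Ran loaded with GDP instead of GTP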
Tb hexokinase: T. brucei hexokinase 1 inhibition; inhibition, % at 10 µM; AID 1430; hit rate 0.11% among 220,000; recombinant TbHK1, G6PDH-coupled NADH A340;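 active means inhibition of 50% or more in the single-dose primary screen; inactive means inhibition below 50%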
Hck Nef HTS: blocks Nef-activated human Hck kinase. AID 463187. inhibition, % at 20 µM. hit rate 0.68% among 220,000. P08631. Recombinant Hck-YEEI plus Nef, Z-Lyte FRET kinase assay;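 active means Hck-Nef kinase inhibition above about 50%, limit read from the data; inactive means inhibition below that limit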;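 further: 0% = DMSO with Hck plus Nef and 100% = Hck alone without Nef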
Target sequence (P08631 whole entry, looked up): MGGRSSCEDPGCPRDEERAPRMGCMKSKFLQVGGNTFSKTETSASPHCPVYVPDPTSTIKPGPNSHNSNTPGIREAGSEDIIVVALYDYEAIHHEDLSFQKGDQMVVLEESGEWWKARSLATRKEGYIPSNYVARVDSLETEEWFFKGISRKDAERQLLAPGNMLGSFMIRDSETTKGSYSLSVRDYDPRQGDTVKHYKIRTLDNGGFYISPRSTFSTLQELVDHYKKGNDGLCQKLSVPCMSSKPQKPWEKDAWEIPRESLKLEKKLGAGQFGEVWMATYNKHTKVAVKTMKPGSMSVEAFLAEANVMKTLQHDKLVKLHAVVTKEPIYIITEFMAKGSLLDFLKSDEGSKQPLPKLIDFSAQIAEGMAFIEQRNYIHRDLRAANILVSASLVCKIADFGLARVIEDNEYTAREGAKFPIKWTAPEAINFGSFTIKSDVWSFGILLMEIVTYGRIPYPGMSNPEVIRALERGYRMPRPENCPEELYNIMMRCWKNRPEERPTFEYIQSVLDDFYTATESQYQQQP
Runt-SMMHC FRET: Runt domain-CBFb-SMMHC interaction inhibition | Q01196+Q13951 | Cerulean-Runt/Venus-CBFb-SMMHC FRET ratio 530/480, 1 h | inhibition, % at 20 µM | hit rate 0.74% among 220,000;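 active means mean inhibition across duplicate retests at 20 µM reaching about 50%, limit read from the data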;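 further: 0% = DMSO wells and 100% = wells with excess untagged CBFb-SMMHC; inhibitors lower the FRET ratio by blocking Runt binding to CBFb-SMMHC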
Runt-CBFb FRET: inhibitors of human RUNX1 Runt domain binding to CBFb | Q01196+Q13951 | Cerulean-Runt/Venus-CBFb FRET ratio 530/480, 1 h | inhibition, % at 20 µM | hit rate 0.46% among 220,000 | AID 1496;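 active means inhibition over about 50% at 20 µM in the single-dose screen, limit read from the data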;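 further: 0% = DMSO wells and 100% = excess unlabeled CBFb competitor control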
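Buffer or medium: Tris pH 7.5 buffer with BSA. Assay system: Cerulean-labeled Runt domain protein. Amount: each fluorescent fusion protein 100 nM. Read-out basis: loss of energy transfer signal. Incubation: 1 h compound exposure, room temperature. Probe or stimulus: Venus-CBFb binding partner, 100 nM. Detection: FRET, excitation 422 nm, emission at 530 and 480 nm.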
p97 inhibitor: inhibitors of human p97 ATPase. P55072. recombinant p97 ATPase, Kinase-Glo ATP luminescence, 3 h. inhibition, % at 8 µM. hit rate 0.42% among 220,000. AID 1481; in the data active means inhibition above about 15%;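 further: 0% = DMSO vehicle and 100% = wells lacking enzyme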
Hck-Nef confirm: Hck-Nef kinase inhibition, confirmation. hit rate 28% among 1,300. shares compounds with Hck Nef HTS. Recombinant Hck-YEEI:Nef, Z-Lyte FRET kinase assay. calls only at 10 µM. AID 463188;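 active means average inhibition of at least 50%, with Z-scores no higher than 3 in both the phospho-tyrosine peptide and fluorescence counterscreens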
Starred values were filed as active, the others as inactive; i = inactive; ? = inconclusive; / = no result shown; + = active, no number. An excerpt weighted towards active compounds, which were near 2.1% of everything screened.

SMILES | RanGTP-Impb inh | Tb hexokinase | Hck Nef HTS | Runt-SMMHC FRET | Runt-CBFb FRET | p97 inhibitor | Hck-Nef confirm
COc1cc(-c2nc(-c3ccc(NC(=O)c4ccc(Br)o4)cc3)no2)cc(OC)c1OC | ? | -26 | 11 | 0 | 0 | 2 | /
C[n+]1cccc2ccc3c(c21)OC(N)=C(C#N)C3c1ccccc1 (stereo unspecified) | 2 | -17 | 1 | 0 | -19 | 6 | /
O=C(NC(=O)c1ccc(Cl)cc1)Nc1ccc(-c2cnco2)cc1 | -1 | -9 | 60* | -1 | -2 | 2 | i
O=C(CN1CC[n+]2c(-c3ccccc3)csc21)c1ccc(Br)cc1 | 0 | -5 | 67* | 3 | 5 | 3 | +
Cc1ccccc1C(=O)NC(=S)Nc1sc2c(c1C#N)CCCC2 | 7 | -11 | 3 | 15 | 25 | 3 | /
COC(=O)C1=C(C)N=C2SC(C#N)=C(N)N2C1c1ccc(OCc2ccccc2)cc1 (stereo unspecified) | 25* | -6 | -2 | 11 | -20 | -3 | /
N=C1/C(=C/c2ccc(-c3cccc(C(=O)O)c3)o2)C(=O)N=C2SC=C(c3ccccc3)N12 | -7 | 20 | 91* | -97 | -35 | 13 | +
FC(F)(F)c1cc(C(F)(F)F)c2ccc(N3CCOCC3)nc2n1 | 3 | / | / | / | / | / | /
CCN(CC)c1ccc(-c2nn3c(-c4ccccc4OC)nnc3s2)cc1 | 8 | 3 | 51* | 26 | 5 | -3 | i
O=C(O)c1ccc(-n2cc(C(=O)c3ccccc3O)cn2)cc1 | 4 | / | / | / | / | / | /
O=C(Cc1cccc2ccccc12)N1CCCc2ccccc21 | -2 | 10 | 0 | 1 | / | -2 | /
CCOC(=O)C1=C(C)NC2=C(C(=O)CC(C)(C)C2)C1c1cccc(C)n1 (stereo unspecified) | ? | 3 | 31 | 88* | 37 | 4 | /
COc1cccc(N=c2oc3ccc(OC)cc3cc2-c2nc3ccccc3[nH]2)c1 | -3 | -16 | 99* | -20 | -17 | -22 | +
c1ccc(-c2ccc(-c3cn4c(n3)CCC4)cc2)cc1 | -4 | -5 | 13 | -2 | 0 | -8 | /
Cc1ccc2nc3c(cc(C(=O)NCC4CCCO4)c(=N)n3CCCOC(C)C)c(=O)n2c1 (stereo unspecified) | / | -1 | 182* | 41 | 11 | 0 | i
O=C(O)CSc1nnc(-c2ccc(Cl)cc2Cl)n1-c1ccc(Cl)cc1 | -3 | / | / | / | / | / | /
CCc1c(C)c(C#N)c2nc3ccccc3n2c1N(C)C | / | 1 | 3 | 18 | 9 | 4 | /
O=c1c(-c2ccc(O)cc2)coc2cc(O)cc(O)c12 | 2 | -35 | 52* | -2 | 15 | / | i
O=C(COc1cccc(Cl)c1)Nc1cc(S(=O)(=O)N2CCOCC2)ccc1N1CCOCC1 | -4 | -10 | 17 | -2 | -2 | 1 | /
O=C(COC(=O)c1ccc(NS(=O)(=O)c2cccs2)cc1)NCc1ccco1 | 6 | 1 | 57* | -7 | 7 | 5 | /
COc1ccccc1N1C(=O)CCC1(C#N)c1ccccc1 (stereo unspecified) | 1 | 0 | -1 | 4 | 1 | -6 | /
CC(C)N(CCNCc1nnc(-c2ccccc2)o1)C(C)C | 9 | -2 | 19 | -2 | 1 | 2 | /
CSC1=N/C(=C\c2ccccc2Cl)C(=O)N1N(C)C | 3 | -22 | 2 | 1 | 1 | -2 | /
CCCOc1ccc(Br)cc1/C=N/O | -1 | -2 | 5 | 2 | 0 | 0 | /
COc1ccc(CN(C(=O)c2ccco2)c2ccc(Br)cc2)cc1OC | 0 | -4 | 0 | -44 | -1 | -3 | /
CCn1nc(NS(=O)(=O)c2ccc([N+](=O)[O-])cc2)c2cc3cccc(C)c3nc21 | -1 | / | / | / | / | / | /
CC(C)[C@H](CO)N(Cc1cccc(F)c1)c1nc(Nc2cccc(Cl)c2)c2ncn(C(C)C)c2n1 | 0 | -31 | 68* | 3 | 2 | / | +
Cc1noc(C)c1C(=O)Nc1sc(C)c(-c2ccccc2)c1C#N | 110* | -22 | 9 | 10 | 14 | 0 | /
CCCCc1cc(=O)oc2cc(O)cc(O)c12 | 5 | -31 | -41 | 61* | 35 | 8 | /

Compound activity deposited in PubChem by several laboratories.
